ChEMBL document CHEMBL1146382, “Design and synthesis of BACE1 inhibitors containing a novel norstatine derivative (2R,3R)-3-amino-2-hydroxy-4-(phenylthio)butyric acid” (Bioorg Med Chem Lett, 2007)
Numbered stars: 1 amine (or outer) side, 2 acyl side, 3 side chain; on linkers, the order of the positions; unused ones are H or OH. Square brackets hold non-standard residues; d marks the D form. Peptide text beside a SMILES is read from it. β3hPhe(2R-OH) = O=C([C@H](O)[C@H](Cc1ccccc1)N[*:1])[*:2]; X1 = O=C([C@H](O)[C@H](CSc1ccccc1)N[*:1])[*:2]

Key:
[1] = biological target: Beta-secretase 1 (Homo sapiens) (UniProt P56817); test: Inhibition of human recombinant BACE1 at 0.2 uM
How it was run: (§1)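 Recombinant human BACE1 enzymatic assay. Inhibition is expressed as the percent decrease in substrate cleaved by the enzyme.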

[2] = biological target: Beta-secretase 1 (Homo sapiens) (UniProt P56817); test: Inhibition of human recombinant BACE1 at 2 uM; how it was run: as §1

Sequence of Beta-secretase 1 (Homo sapiens) (P56817 whole entry): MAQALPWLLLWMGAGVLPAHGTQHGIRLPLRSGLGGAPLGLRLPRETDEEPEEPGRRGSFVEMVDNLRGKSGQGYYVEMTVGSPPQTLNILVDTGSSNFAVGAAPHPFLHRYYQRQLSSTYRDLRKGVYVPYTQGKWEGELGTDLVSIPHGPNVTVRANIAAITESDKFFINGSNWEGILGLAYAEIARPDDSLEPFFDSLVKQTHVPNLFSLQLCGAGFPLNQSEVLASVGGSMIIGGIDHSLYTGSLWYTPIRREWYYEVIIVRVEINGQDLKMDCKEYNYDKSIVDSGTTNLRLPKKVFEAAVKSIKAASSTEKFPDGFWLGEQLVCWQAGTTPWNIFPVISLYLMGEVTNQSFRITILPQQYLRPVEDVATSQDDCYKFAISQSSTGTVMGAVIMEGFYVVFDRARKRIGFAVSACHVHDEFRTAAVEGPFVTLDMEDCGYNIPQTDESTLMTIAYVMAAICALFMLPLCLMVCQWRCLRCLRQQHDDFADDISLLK

| inhibition [1] | inhibition [2] | SMILES |
| --- | --- | --- |
| 80% | 98% | CC(C)C[C@H](NC(=O)[C@@H](NC(=O)[C@@H](N)CNC(=O)c1cc(N)cc(C(=O)O)c1)C(C)C)C(=O)N[C@@H](Cc1ccccc1)[C@@H](O)C(=O)Nc1cccc(C(=O)O)c1 |
| 57% | 96% | CC(C)C[C@H](NC(=O)[C@@H](NC(=O)[C@@H](N)CCC(=O)O)C(C)C)C(=O)N[C@@H](CSc1ccccc1)[C@@H](O)C(=O)Nc1cccc(C(=O)O)c1 |
|  | 69% | CC(C)C[C@H](NC(=O)[C@@H](NC(=O)[C@@H](N)CCC(=O)O)C(C)C)C(=O)N[C@@H](CSc1ccccc1)[C@@H](O)C(=O)N[C@@H](CC(=O)O)C(=O)O (H-EVL[X1]D-OH) |

Second part, the molecule before the results:

| SMILES | inhibition [1] | inhibition [2] |
| --- | --- | --- |
| CC(C)C[C@H](NC(=O)[C@@H](NC(=O)[C@@H](N)CCC(=O)O)C(C)C)C(=O)N[C@@H](CSc1ccccc1)[C@@H](O)C(=O)N[C@@H](CC(=O)O)C(=O)N[C@@H](C)C(=O)N[C@@H](CCC(=O)O)C(=O)N[C@@H](Cc1ccccc1)C(=O)O (H-EVL[X1]DAEF-OH) | 34% | 82% |
| CC(C)C[C@H](NC(=O)[C@@H](NC(=O)[C@@H](N)CNC(=O)c1cc(N)cc(C(=O)O)c1)C(C)C)C(=O)N[C@@H](CSc1ccccc1)[C@@H](O)C(=O)Nc1cccc(C(=O)O)c1 | 86% | 99% |
| CC(C)C[C@H](NC(=O)[C@@H](NC(=O)[C@@H](N)CCC(=O)O)C(C)C)C(=O)N[C@@H](Cc1ccccc1)[C@@H](O)C(=O)N[C@@H](CC(=O)O)C(=O)N[C@@H](C)C(=O)N[C@@H](CCC(=O)O)C(=O)N[C@@H](Cc1ccccc1)C(=O)O (H-EVL[β3hPhe(2R-OH)]DAEF-OH) | 32% |  |
